Like-named read-outs stand apart in the source and are kept apart here.

Data on 2 molecules can be found in PMC3970594 (Memórias do Instituto Oswaldo Cruz, 2013).

For data set [1], the system named is L. (L.) infantum chagasi promastigotes. The data set can be described thus: L. The class given is cell-based, Leishmania (Leishmania) infantum chagasi. The settings on record: evaluation of the IC50. A digest of the protocol: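 Promastigotes (MHOM/BR/1972/LD; M-199 with 10% FBS, 0.25% haemin) were seeded at 1 × 10⁶ cells/well. Two-fold serial dilutions were applied for 24 h at 24 °C. MTT was added for 4 h at 24 °C, formazan was dissolved in 10% SDS for 18 h, and OD was read at 570 nm. Viability was normalised to untreated promastigotes (100%). IC50 came from a sigmoid dose-response fit, three experiments in duplicate.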

In data set [2] the test system is intracellular L. (L.) infantum chagasi amastigotes. The data set can be described thus: Activity against intracellular amastigotes in infected peritoneal macrophages. The following applies: ratio of IC50 promastigotes to amastigotes. The class given is cell-based, Leishmania (Leishmania) infantum chagasi. A digest of the protocol:
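For amastigotes, BALB/c peritoneal macrophages were plated on coverslips at 4 × 10⁵/well for 24 h. They were infected with hamster-spleen amastigotes at 10:1 for 24 h and washed. Compound was added for 5 days at 37 °C, 5% CO₂. Giemsa counts in 400 macrophages (untreated = 100%) gave a sigmoid-fit IC50, two experiments in duplicate.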

For data set [3] the following is noted: ref Chakravarti & Sem Gupta 1950, cited from earlier work.
Data set [4] relates to L. (L.) infantum chagasi amastigotes. The data set can be described thus: Treatment of L. The following applies: 50 mg Sb5+/kg/day i.p., four consecutive days. The class given is in vivo, BALB/c mice. A digest of the protocol:
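Female BALB/c mice (20-24 g) were infected i.v. by the retro-bulbar route with 1-2 x 10⁷ hamster-spleen amastigotes/150 µL. From day 7, groups of 4 received 50 mg Sb⁵⁺/kg/day i.p. for four consecutive days; controls received PBS. Mice were euthanised two weeks post-infection and liver and spleen were weighed. Amastigotes per 400 nuclei on Giemsa imprints × organ weight (g) gave Leishman-Donovan units.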

For data set [5] the following is noted: ref Rees et al. (1980), cited from earlier work.

Turning to meglumine antimoniate [MA], the susceptibility of promastigotes result in data set [1] was “not susceptible”. The “fold more active against amastigotes than against promastigotes” value in data set [2] stood at 680 fold. In addition, the “time to complete elimination after administration” value in data set [3] (healthy individuals, renal excretion) is recorded as 24 h. Further, the “antimony in the urine 36 h after drug administration” value in data set [3] (ill patients (VL), 36 h) was “traces of antimony were still observed in the urine”. In data set [4] (untreated control 41.69 (8.60)), the “parasite burden in the spleen, mean (SD)” value was 32.17 (19.20) amastigotes per gram. The “parasite burden in the liver, mean (SD)” value in data set [4] (untreated control 3,331 (1,745)) is 2,696 (1,472) amastigotes per gram.
Consider `O.O.O.O.O.O.O.O.O.O=C([O-])[C@@H]1[O][Sb](=[O])([O][Sb]2(=[O])[O][C@H]([C@H](O)CO)[C@H](O)[C@H](C(=O)[O-])[O]2)[O][C@H]([C@H](O)CO)[C@@H]1O.[Na+].[Na+].[Na+]` (some centres unmarked) [sodium stibogluconate], for which the “excreted in the urine” value in data set [5] (administered intravenously, after 6 h) is listed as 96%; in data set [5] (intramuscular injection, after 6-8 h), 80-91%.
